GAA850 FXN act: activators of GAA850 frataxin (FXN) promoter. HEK293 lucGAA850 FXN promoter luciferase reporter, 24 h; percent of 10 µM SAHA response. activation, % at 6 µM. 360,000 compounds, 0.56% hits;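 active means activation above the average of all compounds screened plus 3 SD, cutoff fixed separately per campaign, cut at about 7.5% in these data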
AHR activator: activators of human aryl hydrocarbon receptor | P35869 | AHR-responsive luciferase reporter cells, luminescence | activation, % at 5 µM | 320,000 compounds, 2.5% hits | AID 2796; in the data active means activation above about 47%
ABCB6 inh 2: blocks the human ABCB6 transporter; Q9NP58; K562-ABCB6 porphyrin accumulation, flow cytometry, 1 h; active compounds read low; fluorescence ratio to DMSO, % at 10 µM; 360,000 compounds, 0.19% hits;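 active means fluorescence ratio to DMSO below 75%, the collection mean minus 3 SD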;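 further: signal is porphyrin accumulated inside mitochondria; lower ratio means ABCB6 inhibition with less porphyrin fluorescence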
Target sequence (Q9NP58 whole entry, looked up): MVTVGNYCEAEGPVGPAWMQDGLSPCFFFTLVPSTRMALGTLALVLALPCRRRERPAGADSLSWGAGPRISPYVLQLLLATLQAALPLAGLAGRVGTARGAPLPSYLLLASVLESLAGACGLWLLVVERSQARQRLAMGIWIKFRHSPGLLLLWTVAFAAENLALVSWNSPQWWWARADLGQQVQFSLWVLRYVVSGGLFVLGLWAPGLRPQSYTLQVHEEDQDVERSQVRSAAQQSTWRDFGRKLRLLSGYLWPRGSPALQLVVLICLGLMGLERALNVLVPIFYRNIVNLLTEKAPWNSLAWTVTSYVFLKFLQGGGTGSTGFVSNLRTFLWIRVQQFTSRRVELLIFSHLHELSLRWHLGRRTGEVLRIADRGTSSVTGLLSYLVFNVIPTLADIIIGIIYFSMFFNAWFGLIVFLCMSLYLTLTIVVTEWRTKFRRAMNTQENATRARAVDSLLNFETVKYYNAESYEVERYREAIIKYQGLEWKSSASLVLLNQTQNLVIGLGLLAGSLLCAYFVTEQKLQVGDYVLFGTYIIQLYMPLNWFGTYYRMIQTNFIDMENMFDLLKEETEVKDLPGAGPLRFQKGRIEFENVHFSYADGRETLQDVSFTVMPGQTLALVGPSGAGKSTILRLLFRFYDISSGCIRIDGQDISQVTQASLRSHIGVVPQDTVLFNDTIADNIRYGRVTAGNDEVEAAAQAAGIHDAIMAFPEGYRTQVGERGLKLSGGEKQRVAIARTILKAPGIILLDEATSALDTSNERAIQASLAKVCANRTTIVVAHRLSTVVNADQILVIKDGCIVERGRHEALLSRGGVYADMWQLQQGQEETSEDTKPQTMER
SR-BI HDL uptake: mouse SR-BI HDL lipid transfer inhibition; Q61009; ldlA[mSR-BI] CHO cells, DiI-HDL uptake fluorescence, 3 h; inhibition, % at 12.5 µM; 320,000 compounds, 0.96% hits; AID 488896;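 active means mean replicate inhibition of at least 70% and a set share of replicates each scoring 70 or more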
HIF activator: HIF pathway transcriptional activation; 300,000 compounds, 0.32% hits; U2OS HRE-luciferase reporter, luminescence; normalized: DMSO 0%, desferrioxamine 100%; activation, % at 7.5 µM (by protocol);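 active means mean activation of at least 10% of the iron chelator positive control signal, with at least half of replicates also reaching 10%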
SR-BI uptake up: activators of SR-BI mediated HDL lipid uptake; CHO ldlA[mSR-BI] cells, DiI-HDL uptake fluorescence, 3 h; 100 = double the neutral-control signal; activation, % at 12.5 µM; 320,000 compounds, 0.096% hits; AID 504775;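 active means mean replicate activation of at least 60% and every replicate at or above 60%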
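system = CHO ldlA[mSR-BI] cells, LDL receptor-null, SR-BI overexpressing | medium = Ham's F12 with 0.5% BSA, HEPES 25 mM, pH 7.4 | probe or stimulus = DiI-HDL 10 µg/mL | compound dosing = single-point compound dose | incubation = compound exposure 3 h, 37 °C | technique = DiI fluorescence, bottom read | read-out = cell-associated DiI fluorescence as measure of HDL uptake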
A number is an active result; n = inactive; u = inconclusive; x = not tested or not shown. Hits are enriched below; roughly 3.9% of the tested compounds scored in any of these assays.

SMILES | GAA850 FXN act | AHR activator | ABCB6 inh 2 | SR-BI HDL uptake | HIF activator | SR-BI uptake up
COC(=O)c1ccc(/C=N/NC(=O)CNc2cccc(C)c2)cc1 | n | n | n | n | n | n
Cc1cc(=O)[nH]c2c1c(C)nn2-c1ccccc1 | n | 62.0 | n | n | n | n
Cc1cc(=O)c(C(=O)O)nn1-c1cccc(C(F)(F)F)c1 | n | n | n | n | n | n
FC(F)Oc1ccc(NC(=S)N2CCc3ccccc32)cc1 | n | 50.8 | n | n | n | n
COc1ccc(/C=N/Nc2nc(C)cc(-c3ccccc3)n2)cc1OC | n | 52 | n | u | n | n
COc1ccc(CCNc2nc(-c3cccnc3)cs2)cc1OC | n | n | n | n | n | n
CC(=O)c1c(C)nc(-c2ccccc2)nc1N | n | 77 | n | n | n | n
C/C(CC(=O)Nc1ccccn1)=N\NC(=O)c1ccccc1O | n | n | n | 73 | n | n
O=C(CSc1c[nH]c2ccccc12)NCc1ccc2c(c1)OCO2 | n | n | n | n | 44 | n
COC(=O)c1c(-c2ccc(OC)cc2)sc2ccc(OC)cc12 | n | n | n | n | x | n
Cc1ccc(C)c(NC(=O)Nc2ccc3c(c2)OCO3)c1 | n | 64 | n | n | n | n
O=C(NC(=S)NNC(=O)c1cc2ccccc2cc1O)c1ccco1 | n | n | n | 146 | n | n
O=C(Nc1ccc(-c2nc3ccccc3[nH]2)cc1)c1ccco1 | 8.6 | n | n | n | n | n
COc1ccc(NC(=O)Nc2ccc3c(c2)CC(=O)N([C@H](C)CO)C[C@@H](C)[C@H](CN(C)C(=O)Nc2ccccc2)O3)cc1 | n | n | n | 70 | x | n
O=[N+]([O-])c1ccc(O)c(C=Nc2cccc3ccccc23)c1 | n | 52 | n | n | n | n
COC(=O)/C(=C(/F)SCC(C)=O)C(F)(F)F | x | n | x | x | 91 | x
O=C(NNc1nc2cc3c(cc2s1)OCO3)c1ccc(F)cc1 | n | 60 | n | n | n | n
COc1ccc(Cl)cc1NC(=O)C/C(C)=N/NC(=O)CCc1ccccc1 | n | n | n | x | n | x
ONC=Nc1cccc2nonc12 | n | n | n | n | 12 | n
O=C(N/N=C/c1cc([N+](=O)[O-])ccc1O)c1c[nH]c2ccccc12 | n | n | n | x | n | x
Cc1cccc(NC(=O)c2cc(Cl)nc3ccccc23)c1 | n | 62 | n | n | n | n
COc1ccc([N+](=O)[O-])cc1NC(=O)Cc1ccc(C)cc1 | n | n | n | x | n | x
COc1ccccc1-c1noc(-c2ccncc2)n1 | n | n | n | x | n | x
CC(=O)c1cccc(N/C=C\c2nnnn2-c2ccc(F)cc2)c1 | n | n | n | n | n | n
Cc1cc(C)c(C#N)c(SCC(=O)c2ccc(Cl)cc2Cl)n1 | n | n | n | n | n | n
SMILES | GAA850 FXN act | AHR activator | ABCB6 inh 2 | SR-BI HDL uptake | HIF activator | SR-BI uptake up
C[C@H](NC(=O)c1nc[nH]c1C(=O)NC[C@@H](C)O)c1ccccc1 | n | x | n | x | x | x
CSc1nnc(Cc2cc(=O)[nH]c(=O)[nH]2)n1-c1cc(C)ccc1C | n | n | n | n | n | 70.0
CCC(C)NC(=S)Nc1ccc2nc(N3CCOCC3)cc(C)c2c1 (centres undefined) | n | n | n | n | n | n
COc1ccc(Cl)cc1NC(=O)C/C(C)=N/NC(=O)c1ccccc1Cl | n | n | n | n | n | n
O=C(NCCc1c[nH]c2ccccc12)c1ccc2c(c1)OCO2 | n | n | n | n | n | n
O=C(Nc1ccc(F)cc1F)Nc1sccc1-c1nc2ccccc2s1 | n | n | n | n | n | n
CCN(CC)S(=O)(=O)c1ccc2c(c1)c(=O)c(C(=O)NCCc1ccccc1)cn2C | n | n | n | n | n | n
CCOc1ccccc1-c1nc(-c2ccc(NC(=O)Cc3ccc(OC)cc3)cc2)no1 | n | n | n | 98.9 | n | n
CCN(CC)C(=O)CSc1nc(-c2cccs2)cc(-c2cccs2)c1C#N | n | n | n | n | n | n
COc1ccc(-c2ccc3oc(-c4ccsc4)cc3c2)cc1 | n | 57.1 | n | n | n | n
